Assay results taken from ChEMBL document CHEMBL3864121, “Development of ebsulfur analogues as potent antibacterials against methicillin-resistant Staphylococcus aureus” (Bioorg Med Chem, 2016).
Values after ≈ are worked out from the molar mass of the structure shown. Active and inactive are the calls of the source. No cut-off for these calls is given here.

Columns and labels:
Format in all cases: functional
Staphylococcus aureus [1] = experiment: Antibacterial activity against methicillin-sensitive Staphylococcus aureus ATCC 6538 measured after overnight incubation by broth double-dilution method
How it was run: (§1)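 MIC by broth double-dilution in liquid Mueller-Hinton medium. Values are reported in µg/mL.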

Staphylococcus aureus [2] = experiment: Antibacterial activity against methicillin-sensitive Staphylococcus aureus ATCC 25923 measured after overnight incubation by broth double-dilution method; how it was run: as §1
Staphylococcus aureus [3] = experiment: Antibacterial activity against methicillin-sensitive Staphylococcus aureus ATCC 29213 measured after overnight incubation by broth double-dilution method; how it was run: as §1
Staphylococcus aureus [4] = experiment: Antibacterial activity against methicillin-resistant Staphylococcus aureus ATCC 33591 measured after overnight incubation by broth double-dilution method; how it was run: as §1
Staphylococcus aureus [5] = experiment: Antibacterial activity against methicillin-resistant Staphylococcus aureus 1 measured after overnight incubation by broth double-dilution method; how it was run: as §1
Staphylococcus aureus [6] = experiment: Antibacterial activity against methicillin-resistant Staphylococcus aureus 2 measured after overnight incubation by broth double-dilution method; how it was run: as §1
Staphylococcus aureus [7] = experiment: Antibacterial activity against methicillin-resistant Staphylococcus aureus BRS3 measured after overnight incubation by broth double-dilution method; how it was run: as §1
Staphylococcus aureus [8] = experiment: Antibacterial activity against methicillin-resistant Staphylococcus aureus C1 measured after overnight incubation by broth double-dilution method; how it was run: as §1
Staphylococcus aureus [9] = experiment: Antibacterial activity against methicillin-resistant Staphylococcus aureus C2 measured after overnight incubation by broth double-dilution method; how it was run: as §1
Staphylococcus aureus [10] = experiment: Antibacterial activity against methicillin-resistant Staphylococcus aureus C7 measured after overnight incubation by broth double-dilution method; how it was run: as §1
Staphylococcus aureus [11] = experiment: Antibacterial activity against methicillin-resistant Staphylococcus aureus C14 measured after overnight incubation by broth double-dilution method; how it was run: as §1
Staphylococcus aureus [12] = experiment: Antibacterial activity against methicillin-resistant Staphylococcus aureus C16 measured after overnight incubation by broth double-dilution method; how it was run: as §1
Staphylococcus aureus [13] = experiment: Antibacterial activity against methicillin-resistant Staphylococcus aureus C19 measured after overnight incubation by broth double-dilution method; how it was run: as §1
Staphylococcus aureus [14] = experiment: Antibacterial activity against methicillin-resistant Staphylococcus aureus G1 measured after overnight incubation by broth double-dilution method; how it was run: as §1
Staphylococcus aureus [15] = experiment: Antibacterial activity against methicillin-resistant Staphylococcus aureus G6 measured after overnight incubation by broth double-dilution method; how it was run: as §1
Staphylococcus aureus [16] = experiment: Antibacterial activity against methicillin-resistant Staphylococcus aureus G12 measured after overnight incubation by broth double-dilution method; how it was run: as §1
Staphylococcus aureus [17] = experiment: Antibacterial activity against methicillin-resistant Staphylococcus aureus G14 measured after overnight incubation by broth double-dilution method; how it was run: as §1
Staphylococcus aureus [18] = experiment: Antibacterial activity against methicillin-resistant Staphylococcus aureus NRS4 measured after overnight incubation by broth double-dilution method; how it was run: as §1
Staphylococcus aureus [19] = experiment: Antibacterial activity against methicillin-resistant Staphylococcus aureus NRS51 measured after overnight incubation by broth double-dilution method; how it was run: as §1
Staphylococcus aureus [20] = experiment: Antibacterial activity against methicillin-resistant Staphylococcus aureus NRS77 measured after overnight incubation by broth double-dilution method; how it was run: as §1
Staphylococcus aureus [21] = experiment: Antibacterial activity against methicillin-resistant Staphylococcus aureus S14 measured after overnight incubation by broth double-dilution method; how it was run: as §1
Staphylococcus aureus [22] = experiment: Antibacterial activity against methicillin-resistant Staphylococcus aureus S17 measured after overnight incubation by broth double-dilution method; how it was run: as §1
Staphylococcus aureus [23] = experiment: Antibacterial activity against methicillin-resistant Staphylococcus aureus S22 measured after overnight incubation by broth double-dilution method; how it was run: as §1
Staphylococcus aureus [24] = experiment: Antibacterial activity against methicillin-resistant Staphylococcus aureus S24 measured after overnight incubation by broth double-dilution method; how it was run: as §1
Staphylococcus aureus [25] = experiment: Antibacterial activity against methicillin-resistant Staphylococcus aureus USA100 measured after overnight incubation by broth double-dilution method; how it was run: as §1
Staphylococcus aureus [26] = experiment: Antibacterial activity against methicillin-resistant Staphylococcus aureus USA200 measured after overnight incubation by broth double-dilution method; how it was run: as §1
Staphylococcus aureus [27] = experiment: Antibacterial activity against methicillin-resistant Staphylococcus aureus USA300 measured after overnight incubation by broth double-dilution method; how it was run: as §1
Staphylococcus aureus [28] = experiment: Antibacterial activity against methicillin-resistant Staphylococcus aureus USA600 measured after overnight incubation by broth double-dilution method; how it was run: as §1
[29] = test system: Staphylococcus epidermidis; experiment: Antibacterial activity against Staphylococcus epidermidis ATCC 35984 measured after overnight incubation by broth double-dilution method; settings: RP62A
How it was run: (§2)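 MIC by broth double-dilution in Mueller-Hinton medium. Re-testing at the time-kill inoculum used 1×10^6 CFU/mL.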

Enterococcus faecalis [30] = experiment: Antibacterial activity against Enterococcus faecalis ATCC 29212 measured after overnight incubation by broth double-dilution method; how it was run: as §2
Enterococcus faecalis [31] = experiment: Antibacterial activity against Enterococcus faecalis ATCC 49533 measured after overnight incubation by broth double-dilution method; how it was run: as §2
Enterococcus faecium = experiment: Antibacterial activity against Enterococcus faecium BM4105-RF measured after overnight incubation by broth double-dilution method; how it was run: as §1
Enterococcus = experiment: Antibacterial activity against Vancomycin-resistant Enterococcus measured after overnight incubation by broth double-dilution method; how it was run: as §1
Listeria monocytogenes = experiment: Antibacterial activity against Listeria monocytogenes ATCC 19115 measured after overnight incubation by broth double-dilution method; how it was run: as §2
[32] = test system: Mycolicibacterium smegmatis; experiment: Antibacterial activity against Mycobacterium smegmatis MC2-155 measured after overnight incubation by broth double-dilution method; settings: str. MC2 155; how it was run: as §1
Staphylococcus aureus [33] = experiment: Antibacterial activity against methicillin-resistant Staphylococcus aureus S22 using 1 10^6CFU/ml measured after overnight incubation by broth double-dilution method

Row | SMILES | MIC (Staphylococcus aureus [1]) [µg/mL] | MIC (Staphylococcus aureus [2]) [µg/mL] | MIC (Staphylococcus aureus [3]) [µg/mL] | MIC (Staphylococcus aureus [4]) [µg/mL] | MIC (Staphylococcus aureus [5]) [µg/mL] | MIC (Staphylococcus aureus [6]) [µg/mL] | MIC (Staphylococcus aureus [7]) [µg/mL] | MIC (Staphylococcus aureus [8]) [µg/mL] | MIC (Staphylococcus aureus [9]) [µg/mL] | MIC (Staphylococcus aureus [10]) [µg/mL] | MIC (Staphylococcus aureus [11]) [µg/mL] | MIC (Staphylococcus aureus [12]) [µg/mL] | MIC (Staphylococcus aureus [13]) [µg/mL] | MIC (Staphylococcus aureus [14]) [µg/mL] | MIC (Staphylococcus aureus [15]) [µg/mL] | MIC (Staphylococcus aureus [16]) [µg/mL] | MIC (Staphylococcus aureus [17]) [µg/mL] | MIC (Staphylococcus aureus [18]) [µg/mL] | MIC (Staphylococcus aureus [19]) [µg/mL] | MIC (Staphylococcus aureus [20]) [µg/mL] | also measured
1 | O=c1c2ccccc2sn1-c1cccc(Br)c1 | 7.8 (≈ 25.5 µM) | 7.8 (≈ 25.5 µM) | 3.9 (≈ 12.7 µM) | 2 (≈ 6.53 µM) | 7.8 (≈ 25.5 µM) | 3.9 (≈ 12.7 µM) | 7.8 (≈ 25.5 µM) | 3.9 (≈ 12.7 µM) | 3.9 (≈ 12.7 µM) | 3.9 (≈ 12.7 µM) | 7.8 (≈ 25.5 µM) | 3.9 (≈ 12.7 µM) | 3.9 (≈ 12.7 µM) | 3.9 (≈ 12.7 µM) | 3.9 (≈ 12.7 µM) | 7.8 (≈ 25.5 µM) | 7.8 (≈ 25.5 µM) | 7.8 (≈ 25.5 µM) | 3.9 (≈ 12.7 µM) | 3.9 (≈ 12.7 µM) | MIC (Staphylococcus aureus [21]): 0.5 µg/mL (≈ 1.63 µM); MIC (Staphylococcus aureus [22]): 3.9 µg/mL (≈ 12.7 µM); MIC (Staphylococcus aureus [23]): > 125 µg/mL; MIC (Staphylococcus aureus [24]): 3.9 µg/mL (≈ 12.7 µM); MIC (Staphylococcus aureus [25]): 3.9 µg/mL (≈ 12.7 µM); MIC (Staphylococcus aureus [26]): 7.8 µg/mL (≈ 25.5 µM); MIC (Staphylococcus aureus [27]): 3.9 µg/mL (≈ 12.7 µM); MIC (Staphylococcus aureus [28]): 7.8 µg/mL (≈ 25.5 µM); MIC [29]: 3.9 µg/mL (≈ 12.7 µM); MIC (Enterococcus faecalis [30]): 15.6 µg/mL (≈ 50.9 µM); MIC (Enterococcus faecalis [31]): > 125 µg/mL; MIC (Enterococcus faecium): 15.6 µg/mL (≈ 50.9 µM); MIC (Enterococcus): 7.8 µg/mL (≈ 25.5 µM); MIC (Listeria monocytogenes): 3.9 µg/mL (≈ 12.7 µM); MIC [32]: 3.9 µg/mL (≈ 12.7 µM); Activity (Staphylococcus aureus [33]): Active
2 | CCCCCn1sc2ccccc2c1=O | 7.8 (≈ 35.2 µM) | 3.9 (≈ 17.6 µM) | 3.9 (≈ 17.6 µM) | 1 (≈ 4.52 µM) | 0.5 (≈ 2.26 µM) | 2 (≈ 9.04 µM) | 3.9 (≈ 17.6 µM) | 2 (≈ 9.04 µM) | 2 (≈ 9.04 µM) | 2 (≈ 9.04 µM) | 3.9 (≈ 17.6 µM) | 7.8 (≈ 35.2 µM) | 1 (≈ 4.52 µM) | 0.5 (≈ 2.26 µM) | 2 (≈ 9.04 µM) | 2 (≈ 9.04 µM) | 2 (≈ 9.04 µM) | 2 (≈ 9.04 µM) | 3.9 (≈ 17.6 µM) | 2 (≈ 9.04 µM) | MIC (Staphylococcus aureus [21]): ≤ 0.25 µg/mL; MIC (Staphylococcus aureus [22]): 2 µg/mL (≈ 9.04 µM); MIC (Staphylococcus aureus [23]): 3.9 µg/mL (≈ 17.6 µM); MIC (Staphylococcus aureus [24]): 3.9 µg/mL (≈ 17.6 µM); MIC (Staphylococcus aureus [25]): 3.9 µg/mL (≈ 17.6 µM); MIC (Staphylococcus aureus [26]): 3.9 µg/mL (≈ 17.6 µM); MIC (Staphylococcus aureus [27]): 3.9 µg/mL (≈ 17.6 µM); MIC (Staphylococcus aureus [28]): 3.9 µg/mL (≈ 17.6 µM); MIC [29]: 3.9 µg/mL (≈ 17.6 µM); MIC (Enterococcus faecalis [30]): 7.8 µg/mL (≈ 35.2 µM); MIC (Enterococcus faecalis [31]): > 125 µg/mL; MIC (Enterococcus faecium): 15.6 µg/mL (≈ 70.5 µM); MIC (Enterococcus): 1 µg/mL (≈ 4.52 µM); MIC (Listeria monocytogenes): 3.9 µg/mL (≈ 17.6 µM); MIC [32]: 2 µg/mL (≈ 9.04 µM); Activity (Staphylococcus aureus [33]): Active
